The record followed here is ChEMBL document CHEMBL1147223, “Saponins from Cussonia bancoensis and their inhibitory effects on nitric oxide production” (J Nat Prod, 2003).

A value given as a limit tells only on which side of the number the result lay.

The subject of experiment [1] is RAW264.7. In words: Cytotoxicity against LPS-stimulated mouse RAW264.7 cells by Griess method. In kind it is cell-based. For orientation: Nitrite, measured by Griess reagent, commonly stands in for NO production.
Experiment [2] relates to RAW264.7. In words: Inhibition of LPS-induced nitric oxide production in mouse RAW264.7 cells by Griess method. In kind it is functional, cell-based. The gist of the method: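 RAW 264.7 murine macrophages were grown in DMEM with 10% FBS, penicillin and streptomycin at 37 °C under 5% CO2, then stimulated with LPS for 24 h. Nitrite in the medium was measured by Griess reaction (sulfanilamide/naphthylethylenediamine, 10 min at room temperature, A550) against a NaNO2 standard curve. IC50 is the concentration giving a 50% decrease in NO; values are the mean of four independent experiments.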

For `C[C@H]1[C@H](C)CC[C@]2(C(=O)O)CC[C@]3(C)C(=CC[C@@H]4[C@@]5(C)CC[C@H](O[C@@H]6O[C@H](CO)[C@@H](O)[C@H](O)[C@H]6O)[C@@](C)(CO)[C@@H]5CC[C@]43C)[C@H]12`, the IC50 in experiment [1] is 126 µM; in experiment [2], 22.1 µM.
In the case of `C[C@H]1[C@H](C)CC[C@]2(C(=O)O)CC[C@]3(C)C(=CC[C@@H]4[C@@]5(C)CC[C@H](O[C@@H]6OC[C@H](O)[C@H](O)[C@H]6O)[C@@](C)(CO)[C@@H]5CC[C@]43C)[C@H]12`, the values for the IC50 in experiment [1] and in experiment [2] were 124 µM and 47.9 µM, respectively.
As to `C[C@H]1[C@H](C)CC[C@]2(C(=O)O)CC[C@]3(C)C(=CC[C@@H]4[C@@]5(C)CC[C@H](O)[C@@](C)(CO)[C@@H]5CC[C@]43C)[C@H]12`, the values for the IC50 in experiment [1] and in experiment [2] were 11 µM and 2.6 µM, respectively.
In the same order, the values of `CC(=N)NCCCC[C@H](N)C(=O)O` [L-NIL] are above 200 µM and 18.6 µM.
In the same order, the values of `C[C@H]1[C@H](C)CC[C@]2(C(=O)O)CC[C@]3(C)C(=CC[C@@H]4[C@@]5(C)CC[C@H](O)C(C)(C)[C@@H]5CC[C@]43C)[C@H]12` [URSOLIC ACID] are 58.5 µM and 46.9 µM.

The term IC50 denotes the point on the concentration scale where inhibition reaches its midpoint. Read a low IC50 as greater potency.
